Results taken from PMC3983390 (Journal of medicinal chemistry, 2014).
Where two headings read alike, the source gives them in different places. One block for each compound: values may come before it.

Tests used:
[1] = DPPH radical scavenging assay; settings: 20 to 250 μM drug, 200 μM DPPH, methanol, 30 °C, 25 min; Figure 2
In short: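 Test compound in methanol as 20–250 μM solutions (before mixing), combined 1:1 with 200 μM methanolic DPPH. Plate shaken at 30 °C for 25 min. Controls were methanol plus DPPH, with methanol alone as background and ascorbic acid as standard. Absorbance read at 517 nm. % scavenging = (A control − A sample)/A control × 100.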

[2] = test system: reserpine-treated rats; test: Reversal of reserpine-induced hypolocomotion in rats; type: in vivo, rat; settings: for reversal of akinesia (locomotor activity) in reserpine-treated rats: i.p., in DI water, 18 h after reserpine 5 mg/kg s.c.
In short: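 Male Sprague–Dawley rats (220–225 g) anaesthetised with isoflurane and given reserpine 5.0 mg/kg s.c. (acetic acid diluted in 5.5% glucose) or saline 18 h beforehand. After 1 h chamber acclimatisation, test compound (in water) given i.p. at 5 μmol/kg; reference agonist given s.c. Horizontal activity counted from infrared beam breaks for 6 h in 30-min bins. n = 4; mean ± SEM; one-way ANOVA with Dunnett vs saline controls.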

[3] = test system: 6-OHDA lesioned rats; test: In vivo rotational experiment with 6-OHDA unilaterally lesioned rats; design: species or system rat; settings: for duration of rotation / total number of rotations / rotational activity in 6-OHDA lesioned rats: i.p.
In short: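 Rats (290–320 g) with a unilateral 6-OHDA lesion of the left medial forebrain bundle. Lesion confirmed by apomorphine challenges, including 0.05 mg/kg at 21 days post-lesion with contralateral rotations counted for 30 min. Test compound given i.p. at 5 or 10 μmol/kg; controls were vehicle and apomorphine reference. Contralateral (clockwise) rotations counted in harnessed rotometry chambers from dosing, in 30-min bins, over 7–12 h.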

[4] = test system: MN9D cells; test: Neuroprotection against MPP+ toxicity in dopaminergic MN9D cells; type: cell-based, mouse; settings: 1 h pretreatment, then cotreatment with 100 μM MPP+ for 24 h; MTT
In short: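 MN9D cells (mouse mesencephalic neuron × N18TG2 hybridoma) grown on poly-L-lysine in high-glucose DMEM with 10% serum and penicillin/streptomycin, 37 °C, 5% CO2. Seeded at 1 × 10^4 cells/well and equilibrated 40 h. Pretreated 1 h with test compound (0.001–20 μM; DMSO stock), then MPP+ added to 100 μM final for 24 h; controls 0.01% DMSO. MTT (0.5 mg/mL final) 3 h; formazan dissolved in DMSO/methanol 1:1; A570 minus A690. Three independent experiments, 4–6 replicates, mean ± SD; one-way ANOVA with Tukey vs MPP+.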

[5] = molecular target: T1, hD3 receptor (Homo sapiens, UniProt P35462); test: Stimulation of [35S]GTPγS binding to hD3 receptors expressed in CHO cells; type: biochemical; settings: for agonist type at D3 receptor: GTPγS, compared with Emax of DA
[6] = molecular target: T2, hD2 receptor (Homo sapiens, UniProt P14416); test: Stimulation of [35S]GTPγS binding to hD2 receptors expressed in CHO cells; type: biochemical; settings: compared with Emax of DA
[7] = molecular target: T2, hD2 receptor; settings: GTPγS, compared with Emax of DA; cited from earlier work
[8] = molecular target: T1, hD3 receptor; settings: GTPγS, compared with Emax of DA; cited from earlier work
[9] = molecular target: rD2L receptor (Rattus norvegicus, UniProt P61169); settings: read-out: Ki (nM), rD2L [3H]spiroperidol; HEK-293 cells; from previous ref 44; cited from earlier work
[10] = molecular target: rD3 receptor (Rattus norvegicus, UniProt P19020); settings: read-out: Ki (nM), rD3 [3H]spiroperidol; HEK-293 cells; from previous ref 44; cited from earlier work
Chain of rD3 receptor (P19020 whole entry): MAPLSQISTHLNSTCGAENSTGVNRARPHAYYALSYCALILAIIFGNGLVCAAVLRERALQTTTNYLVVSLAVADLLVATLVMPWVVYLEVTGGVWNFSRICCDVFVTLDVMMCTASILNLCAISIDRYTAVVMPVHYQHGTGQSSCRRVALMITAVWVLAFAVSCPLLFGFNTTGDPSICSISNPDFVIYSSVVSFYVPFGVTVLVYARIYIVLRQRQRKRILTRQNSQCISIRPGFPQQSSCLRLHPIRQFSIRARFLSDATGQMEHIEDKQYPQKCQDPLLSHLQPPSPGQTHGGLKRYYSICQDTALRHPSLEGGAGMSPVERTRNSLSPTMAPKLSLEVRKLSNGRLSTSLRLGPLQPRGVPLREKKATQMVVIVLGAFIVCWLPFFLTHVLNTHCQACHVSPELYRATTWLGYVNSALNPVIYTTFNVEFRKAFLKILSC

T1 sequence (P35462 whole entry): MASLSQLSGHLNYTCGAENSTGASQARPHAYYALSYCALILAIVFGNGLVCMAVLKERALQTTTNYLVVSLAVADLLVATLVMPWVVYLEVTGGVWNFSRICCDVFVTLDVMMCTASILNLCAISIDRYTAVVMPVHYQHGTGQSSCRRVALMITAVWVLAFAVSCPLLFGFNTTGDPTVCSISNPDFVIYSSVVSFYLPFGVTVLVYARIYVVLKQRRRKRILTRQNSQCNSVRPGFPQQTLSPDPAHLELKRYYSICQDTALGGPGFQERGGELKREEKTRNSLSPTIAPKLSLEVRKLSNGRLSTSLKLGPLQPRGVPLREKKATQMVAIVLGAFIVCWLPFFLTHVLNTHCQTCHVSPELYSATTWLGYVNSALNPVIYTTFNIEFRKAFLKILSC
T2 sequence (P14416 whole entry): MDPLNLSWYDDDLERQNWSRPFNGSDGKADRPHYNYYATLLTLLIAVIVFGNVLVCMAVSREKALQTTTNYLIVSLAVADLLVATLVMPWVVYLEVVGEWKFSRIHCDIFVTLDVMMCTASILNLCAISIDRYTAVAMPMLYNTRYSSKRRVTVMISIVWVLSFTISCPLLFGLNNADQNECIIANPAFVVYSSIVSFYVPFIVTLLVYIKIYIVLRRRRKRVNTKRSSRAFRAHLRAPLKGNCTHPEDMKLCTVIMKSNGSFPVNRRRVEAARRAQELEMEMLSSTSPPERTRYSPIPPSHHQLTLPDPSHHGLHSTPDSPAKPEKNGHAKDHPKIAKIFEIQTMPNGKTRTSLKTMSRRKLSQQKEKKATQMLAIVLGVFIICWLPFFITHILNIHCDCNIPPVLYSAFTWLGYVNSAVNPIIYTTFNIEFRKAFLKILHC
Chain of rD2L receptor (P61169 whole entry): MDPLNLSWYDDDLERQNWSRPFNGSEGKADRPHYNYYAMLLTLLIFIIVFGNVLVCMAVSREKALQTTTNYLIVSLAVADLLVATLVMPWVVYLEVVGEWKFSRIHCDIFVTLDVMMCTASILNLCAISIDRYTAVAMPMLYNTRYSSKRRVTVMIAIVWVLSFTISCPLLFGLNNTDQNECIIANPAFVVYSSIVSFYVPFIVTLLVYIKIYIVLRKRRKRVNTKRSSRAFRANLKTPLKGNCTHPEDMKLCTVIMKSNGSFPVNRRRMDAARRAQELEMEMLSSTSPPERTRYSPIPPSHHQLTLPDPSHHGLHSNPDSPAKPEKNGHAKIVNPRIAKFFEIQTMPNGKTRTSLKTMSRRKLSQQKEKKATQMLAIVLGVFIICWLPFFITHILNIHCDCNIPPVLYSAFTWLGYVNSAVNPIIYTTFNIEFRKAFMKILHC

SMILES: CCCN(CCC)CCc1cccc2c1CC(=O)N2 [ropinirole, Ropinirole, reference compound]
DPPH radical scavenging (antioxidant) activity [1]: poor activity
duration of action in reserpine-treated rats ([2]; 5 μmol/kg, s.c., compared to the test compounds): much shorter duration of action
duration of action in 6-OHDA lesioned rats ([3]; 10 μmol/kg): much shorter duration of action

SMILES: CCCN(CCN1CCN(c2ccc(-c3cccc(O)c3)cc2)CC1)[C@H]1CCc2c(O)cccc2C1 [(−)-11, (S)-6-((2-(4-(3′-Hydroxybiphenyl-4-yl)piperazin-1-yl)ethyl)-(propyl)amino)-5,6,7,8-tetrahydronaphthalen-1-ol]
DPPH radical scavenging (antioxidant) activity [1]: less antioxidant activity in this assay than (−)-9b

increase in D3 functional potency in comparison to 1a ([5]; GTPγS EC50): 15 fold
increase in functional selectivity (D2/D3) in comparison to 1a ([5]; GTPγS EC50 ratio): 7 fold
agonist type at D3 receptor [5]: full agonist
agonist type at D2 receptor [6]: full agonist
SMILES: CCCN(CCN1CCN(c2ccc(-c3cccc(O)c3)cc2)CC1)[C@H]1CCc2nc(N)sc2C1 [Compound (−)-9b, (S)-4′-(4-(2-((2-Amino-4,5,6,7-tetrahydrobenzo[d]thiazol-6-yl)(propyl)amino)ethyl)piperazin-1-yl)biphenyl-3-ol]
protection of MN9D cells from MPP+ induced toxicity [4]: able to protect the MN9D cells in a dose-dependent manner
reversal of akinesia (locomotor activity) in reserpine-treated rats ([2]; 5 μmol/kg): highly efficacious in reversing akinesia
duration of rotation ([3]; 5 μmol/kg): more than 7 h
total number of rotations ([3]; 5 μmol/kg): 1839 rotations
duration of rotation ([3]; 10 μmol/kg): more than 10 h
total number of rotations ([3]; 10 μmol/kg): 2653 rotations
rotational activity in 6-OHDA lesioned rats [3]: produced potent rotational activity in a dose-dependent manner

less potent at D3 receptor in comparison to 1a ([5]; GTPγS EC50): 2 fold
agonist type at D3 receptor [5]: partial agonist
agonist type at D2 receptor [6]: full agonist
SMILES: CCCN(CCN1CCN(c2ccc(-c3cccc(OC)c3)cc2)CC1)[C@H]1CCc2nc(N)sc2C1 [Compound (−)-8b, (S)-N6-(2-(4-(3′-Methoxybiphenyl-4-yl)piperazin-1-yl)ethyl)-N6-propyl-4,5,6,7-tetrahydrobenzo[d]thiazole-2,6-diamine]
protection of MN9D cells from MPP+ induced toxicity [4]: did not show any neuroprotection
reversal of akinesia (locomotor activity) in reserpine-treated rats ([2]; 5 μmol/kg): highly efficacious in reversing akinesia
duration of rotation ([3]; 5 μmol/kg): more than 7 h
total number of rotations ([3]; 5 μmol/kg): 3333 rotations
duration of rotation ([3]; 10 μmol/kg): more than 10 h
total number of rotations ([3]; 10 μmol/kg): 5866 rotations
rotational activity in 6-OHDA lesioned rats [3]: produced potent rotational activity in a dose-dependent manner

SMILES: O=C1O[C@H]([C@@H](O)CO)C(O)=C1O [ascorbic acid]
DPPH radical scavenging (antioxidant) activity [1]: inhibited DPPH radical activity dose dependently

SMILES: CN1CCc2cccc3c2[C@H]1Cc1ccc(O)c(O)c1-3 [apomorphine, reference compound]
average contralateral rotation ([3]; apomorphine 0.05 mg/kg, 21 days postlesion, recorded for 30 min): > 250

SMILES: CCCN(CCN1CCN(c2ccc(-c3ccccc3)cc2)CC1)[C@H]1CCc2nc(N)sc2C1 [Compound 1a, (−)-N6-(2-(4-(Biphenyl-4-yl)piperazin-1-yl)-ethyl)-N6-propyl-4,5,6,7-tetrahydrobenzo[d]thiazole-2,6-diamine]
agonist type at D2 receptor [7]: full agonist
agonist type at D3 receptor [8]: full agonist
protection of MN9D cells from MPP+ induced toxicity [4]: able to protect the MN9D cells in a dose-dependent manner
Ki [9]: 186 ± 34 nM
Ki [10]: 2.1 ± 0.34 nM
reversal of akinesia (locomotor activity) in reserpine-treated rats ([2]; 5 μmol/kg): failed to produce any significant effect in reversing akinesia
reversal of akinesia in reserpine-treated rats ([2]; dissolved in 10% beta-hydroxy cyclodextrin solution, 5 μmol/kg i.p.): more effective
rotational activity in 6-OHDA lesioned rats [3]: failed to show any in vivo activity
